# From ChEMBL document CHEMBL3124808, “C-peptide inhibitors of Ebola virus glycoprotein-mediated cell entry: effects of conjugation to cholesterol and side chain-side chain crosslinking” (Bioorg Med Chem Lett, 2013)
# Calls of active or inactive are those of the source. The rule behind the calls is not given here. Where a SMILES comes first, the peptide text is derived from it. The star is where a group is joined. X1 = CC(C)CCC[C@@H](C)[C@H]1CC[C@H]2[C@@H]3CC=C4C[C@@H](OC(=O)C*)CC[C@]4(C)[C@H]3CC[C@]12C
# Legend:
# Assay type in all cases: cell-based
# Vero [1] = assay: Inhibition of Vesicular stomatitis virus envelope glycoprotein G-mediated viral entry in African green monkey Vero cells at 40 uM incubated for 1 hr prior to viral addition measured after 1 hr by fluorescence microscopy relative to control
# Vero [2] = assay: Cytotoxicity against African green monkey Vero cells at 40 uM by Cyto Tox Glo assay; details: chlorocebus sabaeus
# In short: (§1)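 Vero cells exposed to peptide were scored for tolerance by visual inspection and by a commercial cell viability assay.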
# [3] = biological target: T1, Envelope glycoprotein (Zaire ebolavirus (strain Mayinga-76) (ZEBOV) (Zaire Ebola virus)) (UniProt Q05320); assay: Inhibition of Vesicular stomatitis virus particle bearing EBOV glycoprotein-mediated viral entry in African green monkey Vero cells at 40 uM incubated for 1 hr prior to viral addition measured after 1 hr by fluorescence microscopy relative to control
# T1 sequence (whole entry): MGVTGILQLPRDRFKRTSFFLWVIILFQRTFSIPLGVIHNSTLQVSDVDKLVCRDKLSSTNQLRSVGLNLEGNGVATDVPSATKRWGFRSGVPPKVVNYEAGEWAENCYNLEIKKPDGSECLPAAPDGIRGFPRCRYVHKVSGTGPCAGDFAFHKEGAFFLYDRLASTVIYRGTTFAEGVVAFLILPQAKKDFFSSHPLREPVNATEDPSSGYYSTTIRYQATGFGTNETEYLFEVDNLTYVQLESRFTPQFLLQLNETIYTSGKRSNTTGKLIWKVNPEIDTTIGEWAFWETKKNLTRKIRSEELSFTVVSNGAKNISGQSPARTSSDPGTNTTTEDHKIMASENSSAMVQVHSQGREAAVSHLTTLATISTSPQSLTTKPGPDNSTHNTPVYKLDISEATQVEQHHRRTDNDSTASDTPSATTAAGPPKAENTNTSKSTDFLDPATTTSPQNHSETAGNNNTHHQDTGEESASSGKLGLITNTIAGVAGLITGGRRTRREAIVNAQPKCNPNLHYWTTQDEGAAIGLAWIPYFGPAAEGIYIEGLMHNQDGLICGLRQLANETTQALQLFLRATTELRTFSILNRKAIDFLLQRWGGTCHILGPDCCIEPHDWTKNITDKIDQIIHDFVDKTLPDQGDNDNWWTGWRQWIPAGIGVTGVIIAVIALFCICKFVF
# In short: (§2)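 Vero host cells were infected with VSV particles bearing the EBOV glycoprotein in place of G, with a matrix protein–eGFP fusion. Primary infection events were quantified by fluorescence confocal microscopy, and inhibition was expressed as fold or percent reduction in infection versus control.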
# [4] = biological target: T1, Envelope glycoprotein (Zaire ebolavirus (strain Mayinga-76) (ZEBOV) (Zaire Ebola virus)); assay: Inhibition of Vesicular stomatitis virus particle bearing EBOV glycoprotein-mediated viral entry in African green monkey Vero cells at >20 uM incubated for 1 hr prior to viral addition measured after 1 hr by fluorescence microscopy relative to control; in short: as §2
# [5] = biological target: T1, Envelope glycoprotein (Zaire ebolavirus (strain Mayinga-76) (ZEBOV) (Zaire Ebola virus)); assay: Inhibition of Vesicular stomatitis virus particle bearing EBOV glycoprotein-mediated viral entry in African green monkey Vero cells at 20 uM incubated for 1 hr prior to viral addition measured after 1 hr by fluorescence microscopy relative to control; in short: as §2
# Vero [6] = assay: Inhibition of Vesicular stomatitis virus envelope glycoprotein G-mediated viral entry in African green monkey Vero cells incubated for 1 hr prior to viral addition measured after 1 hr by fluorescence microscopy relative to control
# [7] = biological target: T1, Envelope glycoprotein (Zaire ebolavirus (strain Mayinga-76) (ZEBOV) (Zaire Ebola virus)); assay: Inhibition of Vesicular stomatitis virus particle bearing EBOV glycoprotein-mediated viral entry in African green monkey Vero cells incubated for 1 hr prior to viral addition measured after 1 hr by fluorescence microscopy relative to control; in short: as §2
# Vero [8] = assay: Cytotoxicity against African green monkey Vero cells at >15 uM by Cyto Tox Glo assay; details: chlorocebus sabaeus
# Vero [9] = assay: Inhibition of Vesicular stomatitis virus envelope glycoprotein G-mediated viral entry in African green monkey Vero cells at >10 uM incubated for 1 hr prior to viral addition measured after 1 hr by fluorescence microscopy relative to control
# Vero [10] = assay: Inhibition of Vesicular stomatitis virus envelope glycoprotein G-mediated viral entry in African green monkey Vero cells at 10 uM incubated for 1 hr prior to viral addition measured after 1 hr by fluorescence microscopy relative to control
# Vero [11] = assay: Cytotoxicity against African green monkey Vero cells at 30 to 40 uM by Cyto Tox Glo assay; details: chlorocebus sabaeus; in short: as §1
# [12] = biological target: T1, Envelope glycoprotein (Zaire ebolavirus (strain Mayinga-76) (ZEBOV) (Zaire Ebola virus)); assay: Inhibition of Vesicular stomatitis virus particle bearing EBOV glycoprotein-mediated viral entry in African green monkey Vero cells at 75 uM incubated for 1 hr prior to viral addition measured after 1 hr by fluorescence microscopy relative to control
compound,measurement,setting,value
CC[C@H](C)[C@H](NC(=O)CNC(=O)[C@H](CO)NC(=O)CNC(=O)[C@H](CCCNC(=N)N)NC(=O)[C@H](CCCNC(=N)N)NC(=O)[C@H](CCCNC(=N)N)NC(=O)[C@H](CCC(N)=O)NC(=O)[C@H](CCCNC(=N)N)NC(=O)[C@H](CCCNC(=N)N)NC(=O)[C@H](CCCCN)NC(=O)[C@H](CCCCN)NC(=O)[C@H](CCCNC(=N)N)NC(=O)CNC(=O)[C@H](Cc1ccc(O)cc1)NC(C)=O)C(=O)N[C@@H](CCC(=O)O)C(=O)N1CCC[C@H]1C(=O)N[C@@H](Cc1cnc[nH]1)C(=O)N[C@@H](CC(=O)O)C(=O)N[C@@H](Cc1c[nH]c2ccccc12)C(=O)N[C@H](C(=O)N[C@@H](CCCCN)C(=O)N[C@H]1CSCC(=O)NCCC[C@@H](C(=O)N[C@@H](CCCCN)C(=O)N[C@H](C(=O)N[C@@H](CC(=O)O)C(=O)N[C@@H](CCC(N)=O)C(=O)N[C@H](C(=O)N[C@H](C(=O)N[C@@H](Cc2cnc[nH]2)C(=O)N[C@@H](CC(=O)O)C(=O)N[C@@H](Cc2ccccc2)C(=O)N[C@H](C(=O)N[C@@H](CC(=O)O)C(=O)N[C@@H](CCCCN)C(=O)O)C(C)C)[C@@H](C)CC)[C@@H](C)CC)[C@@H](C)CC)NC(=O)[C@H]([C@@H](C)O)NC(=O)[C@H]([C@@H](C)CC)NC1=O)[C@@H](C)O,inhibition,Vero [1],80%
same,Activity,Vero [2],Non-toxic
same,inhibition,[3],99%
CC(C)CCC[C@@H](C)[C@H]1CC[C@H]2[C@@H]3CC=C4C[C@@H](OC(=O)CSC[C@H](NC(=O)CNC(=O)[C@H](CO)NC(=O)CNC(=O)[C@H](CCCCN)NC(=O)[C@H](CCCCN)NC(=O)[C@H](CCCCN)NC(=O)[C@@H](N)CCCCN)C(=O)O)CC[C@]4(C)[C@H]3CC[C@]12C (H-KKKKGSGC(X1)-OH),inhibition,[4],> 90%
same,inhibition,[5],Active
CC[C@H](C)[C@H](NC(=O)CNC(=O)[C@H](CO)NC(=O)CNC(=O)[C@H](CCCNC(=N)N)NC(=O)[C@H](CCCNC(=N)N)NC(=O)[C@H](CCCNC(=N)N)NC(=O)[C@H](CCC(N)=O)NC(=O)[C@H](CCCNC(=N)N)NC(=O)[C@H](CCCNC(=N)N)NC(=O)[C@H](CCCCN)NC(=O)[C@H](CCCCN)NC(=O)[C@H](CCCNC(=N)N)NC(=O)CNC(=O)[C@H](Cc1ccc(O)cc1)NC(C)=O)C(=O)N[C@@H](CCC(=O)O)C(=O)N1CCC[C@H]1C(=O)N[C@@H](Cc1cnc[nH]1)C(=O)N[C@@H](CC(=O)O)C(=O)N[C@@H](Cc1c[nH]c2ccccc12)C(=O)N[C@H](C(=O)N[C@@H](CCCCN)C(=O)N[C@@H](CC(N)=O)C(=O)N[C@H](C(=O)N[C@H](C(=O)N[C@H]1CSCC(=O)NCCC[C@H](C(=O)N[C@@H](CCC(N)=O)C(=O)N[C@H](C(=O)N[C@H](C(=O)N[C@@H](Cc2cnc[nH]2)C(=O)N[C@@H](CC(=O)O)C(=O)N[C@@H](Cc2ccccc2)C(=O)N[C@H](C(=O)N[C@@H](CC(=O)O)C(=O)N[C@@H](CCCCN)C(=O)O)C(C)C)[C@@H](C)CC)[C@@H](C)CC)NC(=O)[C@H]([C@@H](C)CC)NC(=O)[C@H](CCCCN)NC1=O)[C@@H](C)O)[C@@H](C)CC)[C@@H](C)O,inhibition,Vero [6],Active
same,inhibition,[7],Active
same,Activity,Vero [8],Toxic
CC(C)CCC[C@@H](C)[C@H]1CC[C@H]2[C@@H]3CC=C4C[C@@H](O)CC[C@]4(C)[C@H]3CC[C@]12C,inhibition,[7],Active
CC[C@H](C)[C@H](NC(=O)CNC(=O)[C@H](CO)NC(=O)CNC(=O)[C@H](CCCCN)NC(=O)[C@H](CCCCN)NC(=O)[C@H](CCCCN)NC(=O)[C@H](CCCCN)NC(=O)[C@@H](N)CSCC(=O)O[C@H]1CC[C@@]2(C)C(=CC[C@H]3[C@@H]4CC[C@H]([C@H](C)CCCC(C)C)[C@@]4(C)CC[C@@H]32)C1)C(=O)N[C@@H](CCC(=O)O)C(=O)N1CCC[C@H]1C(=O)N[C@@H](Cc1cnc[nH]1)C(=O)N[C@@H](CC(=O)O)C(=O)N[C@@H](Cc1c[nH]c2ccccc12)C(=O)N[C@H](C(=O)N[C@@H](CCCCN)C(=O)N[C@@H](CC(N)=O)C(=O)N[C@H](C(=O)N[C@H](C(=O)N[C@@H](CC(=O)O)C(=O)N[C@@H](CCCCN)C(=O)N[C@H](C(=O)N[C@@H](CC(=O)O)C(=O)N[C@@H](CCC(N)=O)C(=O)N[C@H](C(=O)N[C@H](C(=O)N[C@@H](Cc1cnc[nH]1)C(=O)N[C@@H](CC(=O)O)C(=O)N[C@@H](Cc1ccccc1)C(=O)N[C@H](C(=O)N[C@@H](CC(=O)O)C(=O)N[C@@H](CCCCN)C(=O)O)C(C)C)[C@@H](C)CC)[C@@H](C)CC)[C@@H](C)CC)[C@@H](C)O)[C@@H](C)CC)[C@@H](C)O,inhibition,[5],Active
same,Activity,Vero [2],20%
same,inhibition,Vero [9],> 99%
same,inhibition,Vero [10],90%
same,Ratio,[3],1000
CC[C@H](C)[C@H](N)C(=O)N[C@@H](CCC(=O)O)C(=O)N1CCC[C@H]1C(=O)N[C@@H](Cc1cnc[nH]1)C(=O)N[C@@H](CC(=O)O)C(=O)N[C@@H](Cc1c[nH]c2ccccc12)C(=O)N[C@H](C(=O)N[C@@H](CCCCN)C(=O)N[C@@H](CC(N)=O)C(=O)N[C@H](C(=O)N[C@H](C(=O)N[C@@H](CC(=O)O)C(=O)N[C@@H](CCCCN)C(=O)N[C@H](C(=O)N[C@@H](CC(=O)O)C(=O)N[C@@H](CCC(N)=O)C(=O)N[C@H](C(=O)N[C@H](C(=O)N[C@@H](Cc1cnc[nH]1)C(=O)N[C@@H](CC(=O)O)C(=O)N[C@@H](Cc1ccccc1)C(=O)N[C@H](C(=O)N[C@@H](CC(=O)O)C(=O)N[C@@H](CCCCN)C(=O)NCC(=O)N[C@@H](CO)C(=O)NCC(=O)N[C@@H](CCCCN)C(=O)N[C@@H](CCCCN)C(=O)N[C@@H](CCCCN)C(=O)N[C@@H](CCCCN)C(=O)N[C@@H](CSCC(=O)O[C@H]1CC[C@@]2(C)C(=CC[C@H]3[C@@H]4CC[C@H]([C@H](C)CCCC(C)C)[C@@]4(C)CC[C@@H]32)C1)C(=O)O)C(C)C)[C@@H](C)CC)[C@@H](C)CC)[C@@H](C)CC)[C@H](C)O)[C@@H](C)CC)[C@@H](C)O,inhibition,[5],Active
same,Activity,Vero [11],20%
same,inhibition,Vero [9],> 99%
same,inhibition,Vero [10],90%
same,Ratio,[3],1000
CC[C@H](C)[C@H](NC(=O)CNC(=O)[C@H](CO)NC(=O)CNC(=O)[C@H](CCCNC(=N)N)NC(=O)[C@H](CCCNC(=N)N)NC(=O)[C@H](CCCNC(=N)N)NC(=O)[C@H](CCC(N)=O)NC(=O)[C@H](CCCNC(=N)N)NC(=O)[C@H](CCCNC(=N)N)NC(=O)[C@H](CCCCN)NC(=O)[C@H](CCCCN)NC(=O)[C@H](CCCNC(=N)N)NC(=O)CNC(=O)[C@@H](N)Cc1ccc(O)cc1)C(=O)N[C@@H](CCC(=O)O)C(=O)N1CCC[C@H]1C(=O)N[C@@H](Cc1cnc[nH]1)C(=O)N[C@@H](CC(=O)O)C(=O)N[C@@H](Cc1c[nH]c2ccccc12)C(=O)N[C@H](C(=O)N[C@@H](CCCCN)C(=O)N[C@@H](CC(N)=O)C(=O)N[C@H](C(=O)N[C@H](C(=O)N[C@@H](CC(=O)O)C(=O)N[C@@H](CCCCN)C(=O)N[C@H](C(=O)N[C@@H](CC(=O)O)C(=O)N[C@@H](CCC(N)=O)C(=O)N[C@H](C(=O)N[C@H](C(=O)N[C@@H](Cc1cnc[nH]1)C(=O)N[C@@H](CC(=O)O)C(=O)N[C@@H](Cc1ccccc1)C(=O)N[C@H](C(=O)N[C@@H](CC(=O)O)C(=O)N[C@@H](CCCCN)C(=O)O)C(C)C)[C@@H](C)CC)[C@@H](C)CC)[C@@H](C)CC)[C@@H](C)O)[C@@H](C)CC)[C@@H](C)O,inhibition,[12],99%
